Active and inactive are the calls of the source. The calls are words filed in the database; no cut-off is given here.
Key:
Rattus norvegicus [1] = assay: Ex vivo induction of NQO1 in Sprague-Dawley rat bladder at 7.5 umol/kg/day, po for 10 days measured on day 11 relative to control; assay type: functional
Method in brief: (§1)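 Female Sprague-Dawley rats, 6 per group, gavaged with compound at 7.5 µmol/kg/day or soya oil for 10 days and killed on day 11. Bladder homogenized in ice-cold 0.2% Triton X-100 and cleared by centrifugation. NQO1 activity measured by the Ernster method, GST by the Habig method. Reported as treated/control mean ± SEM, ANOVA with Student-Newman-Keuls test.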

Rattus norvegicus [2] = assay: Ex vivo induction of GST in Sprague-Dawley rat bladder at 7.5 umol/kg/day, po for 10 days measured on day 11 relative to control; assay type: functional; method in brief: as §1
Rattus norvegicus [3] = assay: Ex vivo induction GCL protein expression in Sprague-Dawley rat bladder at 7.5 umol/kg/day, po for 10 days measured on day 11 by Western blot analysis; assay type: functional, organism-based
Method in brief: (§2)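 Female Sprague-Dawley rats, 3 per group, gavaged once daily with compound at 7.5 µmol/kg or soya oil vehicle for 10 days. Killed on day 11. Bladder homogenized in 10 mM Tris-HCl pH 7.4, 0.25 M sucrose, 1 mM PMSF, 1 µg/ml leupeptin. 25-40 µg protein run by SDS-PAGE, then Western blot, with GAPDH as loading control.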

Rattus norvegicus [4] = assay: Ex vivo induction GST-alpha protein expression in Sprague-Dawley rat bladder at 7.5 umol/kg/day, po for 10 days measured on day 11 by Western blot analysis; assay type: functional, organism-based; method in brief: as §2
Rattus norvegicus [5] = assay: Ex vivo induction GST-mu protein expression in Sprague-Dawley rat bladder at 7.5 umol/kg/day, po for 10 days measured on day 11 by Western blot analysis; assay type: functional, organism-based; method in brief: as §2
Rattus norvegicus [6] = assay: Ex vivo induction GST-pi protein expression in Sprague-Dawley rat bladder at 7.5 umol/kg/day, po for 10 days measured on day 11 by Western blot analysis; assay type: functional, organism-based; method in brief: as §2
NBT2 [7] = assay: Induction of NQO1 protein expression in rat NBT2 cells after 24 hrs by Western blot analysis; assay type: functional, cell-based
Method in brief: (§3)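 NBT-II rat bladder carcinoma cells grown in MEM with 10% FBS. Plated overnight, then exposed to compound at 25 or 50 µM for 24 h, with 0.1% DMSO final. Cells trypsinized, lysed with 1 mM PMSF and sonicated. 25-40 µg protein taken for Western blot, GAPDH as loading control. At least two experiments.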

NBT2 [8] = assay: Induction of GST-mu protein expression in rat NBT2 cells after 24 hrs by Western blot analysis; assay type: functional, cell-based; method in brief: as §3
NBT2 [9] = assay: Induction of GST-alpha protein expression in rat NBT2 cells after 24 hrs by Western blot analysis; assay type: functional, cell-based; method in brief: as §3
NBT2 [10] = assay: Induction of GST-pi protein expression in rat NBT2 cells at 25 to 50 uM after 24 hrs by Western blot analysis; assay type: functional, cell-based; method in brief: as §3
NBT2 [11] = assay: Induction of GCL protein expression in rat NBT2 cells at 25 to 50 uM after 24 hrs by Western blot analysis; assay type: functional, cell-based; method in brief: as §3
Rattus norvegicus [12] = assay: Ex vivo induction of NQO1 in Sprague-Dawley rat liver at 7.5 umol/kg/day, po for 10 days measured on day 11 relative to control; assay type: functional
Method in brief: (§4)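 Organs taken from the same rats used for the bladder study: female Sprague-Dawley, compound at 7.5 µmol/kg/day by gavage or soya oil for 10 days, killed on day 11. GI contents rinsed out under cold water and tissues stored at −80°C. Homogenized in 0.2% Triton X-100 and centrifuged. Supernatant NQO1 activity measured by the Ernster method, expressed as treated/control.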

Rattus norvegicus [13] = assay: Ex vivo induction of NQO1 in Sprague-Dawley rat kidney at 7.5 umol/kg/day, po for 10 days measured on day 11 relative to control; assay type: functional; method in brief: as §4
Rattus norvegicus [14] = assay: Ex vivo induction of NQO1 in Sprague-Dawley rat lung at 7.5 umol/kg/day, po for 10 days measured on day 11 relative to control; assay type: functional; method in brief: as §4
Rattus norvegicus [15] = assay: Ex vivo induction of NQO1 in Sprague-Dawley rat duodenum at 7.5 umol/kg/day, po for 10 days measured on day 11 relative to control; assay type: functional; method in brief: as §4
Rattus norvegicus [16] = assay: Ex vivo induction of NQO1 in Sprague-Dawley rat jejunum at 7.5 umol/kg/day, po for 10 days measured on day 11 relative to control; assay type: functional; method in brief: as §4
Rattus norvegicus [17] = assay: Ex vivo induction of NQO1 in Sprague-Dawley rat ileum at 7.5 umol/kg/day, po for 10 days measured on day 11 relative to control; assay type: functional; method in brief: as §4
Rattus norvegicus [18] = assay: Ex vivo induction of NQO1 in Sprague-Dawley rat colon at 7.5 umol/kg/day, po for 10 days measured on day 11 relative to control; assay type: functional; method in brief: as §4
Rattus norvegicus [19] = assay: Ex vivo induction of NQO1 in Sprague-Dawley rat stomach at 7.5 umol/kg/day, po for 10 days measured on day 11 relative to control; assay type: functional; method in brief: as §4
[20] = biological target: T1, Nuclear factor erythroid 2-related factor 2 (Rattus norvegicus) (UniProt O54968); assay: Induction of Nrf-mediated NQO1 protein expression in wild type rat NBT2 cells at 25 uM after 24 hrs Western blot analysis; assay type: functional, cell-based
T1 sequence (whole entry): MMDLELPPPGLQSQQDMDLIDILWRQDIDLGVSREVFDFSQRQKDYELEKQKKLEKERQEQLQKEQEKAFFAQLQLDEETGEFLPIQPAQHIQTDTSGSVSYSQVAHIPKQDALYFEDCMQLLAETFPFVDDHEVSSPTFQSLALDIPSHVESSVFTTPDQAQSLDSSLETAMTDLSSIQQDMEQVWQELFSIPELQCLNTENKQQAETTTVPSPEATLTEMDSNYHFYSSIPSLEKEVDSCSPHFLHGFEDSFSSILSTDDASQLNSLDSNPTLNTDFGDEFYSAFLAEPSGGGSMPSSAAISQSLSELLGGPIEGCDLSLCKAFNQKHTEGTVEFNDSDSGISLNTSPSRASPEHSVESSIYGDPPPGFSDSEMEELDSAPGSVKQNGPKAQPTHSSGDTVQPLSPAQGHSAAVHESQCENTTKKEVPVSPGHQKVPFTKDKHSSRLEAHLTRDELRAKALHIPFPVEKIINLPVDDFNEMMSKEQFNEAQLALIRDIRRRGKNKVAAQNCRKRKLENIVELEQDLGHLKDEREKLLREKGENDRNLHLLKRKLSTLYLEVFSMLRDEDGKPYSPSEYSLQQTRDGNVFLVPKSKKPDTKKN
Method in brief: (§5)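 NBT-II cells transfected with Nrf2 stealth RNAi or control RNAi (0.584 nmol per dish, lipofectamine 2000) for 48 h. Then treated with compound at 25 µM or vehicle for 24 h, with 0.1% DMSO final. Lysates analyzed by Western blot for Nrf2, GCL, GST-α, GST-μ and NQO1, with GAPDH as loading control.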

NBT2 [21] = assay: Induction of GCL protein expression in Nrf gene knockout rat NBT2 cells at 25 uM after 24 hrs Western blot analysis; assay type: functional, cell-based; method in brief: as §5
NBT2 [22] = assay: Induction of GST-alpha protein expression in Nrf gene knockout rat NBT2 cells at 25 uM after 24 hrs Western blot analysis; assay type: functional, cell-based; method in brief: as §5
NBT2 [23] = assay: Induction of GST-mu protein expression in Nrf gene knockout rat NBT2 cells at 25 uM after 24 hrs Western blot analysis; assay type: functional, cell-based; method in brief: as §5
NBT2 [24] = assay: Induction of NQO1 protein expression in Nrf gene knockout rat NBT2 cells at 25 uM after 24 hrs Western blot analysis; assay type: functional, cell-based; method in brief: as §5
[25] = biological target: T1, Nuclear factor erythroid 2-related factor 2 (Rattus norvegicus); assay: Induction of Nrf in wild type rat NBT2 cells at 25 uM after 24 hrs Western blot analysis; assay type: functional, cell-based; method in brief: as §5
[26] = biological target: T1, Nuclear factor erythroid 2-related factor 2 (Rattus norvegicus); assay: Induction of Nrf-mediated GCL protein expression in wild type rat NBT2 cells at 25 uM after 24 hrs Western blot analysis; assay type: functional, cell-based; method in brief: as §5
[27] = biological target: T1, Nuclear factor erythroid 2-related factor 2 (Rattus norvegicus); assay: Induction of Nrf-mediated GST-alpha protein expression in wild type rat NBT2 cells at 25 uM after 24 hrs Western blot analysis; assay type: functional, cell-based; method in brief: as §5
[28] = biological target: T1, Nuclear factor erythroid 2-related factor 2 (Rattus norvegicus); assay: Induction of Nrf-mediated GST-mu protein expression in wild type rat NBT2 cells at 25 uM after 24 hrs Western blot analysis; assay type: functional, cell-based; method in brief: as §5
[29] = Dissociation constant, pKa of the compound; assay type: physicochemical

With `S=c1ssc2c1CCCC2` the “fold change (FC)” value (Rattus norvegicus [1]) was 1.46 and the “fold change (FC)” value (Rattus norvegicus [2]) was 1.05.

For `Cc1ssc(=S)c1C(=O)O`, the “fold change (FC)” value (Rattus norvegicus [1]) was 1.1 and the “fold change (FC)” value (Rattus norvegicus [2]) was 0.99.

In the case of `CCOC(=O)C1CCc2c1ssc2=S` (centres undefined), the Activity (Rattus norvegicus [3]) is reported as “Active”, the Activity (Rattus norvegicus [4]) is reported as “Active” and the Activity (Rattus norvegicus [5]) is reported as “Active”. For the same compound, the Activity (Rattus norvegicus [6]) was “inactive”, the Activity (NBT2 [7]) was “Dose-dependent effect” and the Activity (NBT2 [8]) was “Dose-dependent effect”. For the same compound, the Activity (NBT2 [9]) was “Dose-dependent effect”, the Activity (NBT2 [10]) was “inactive” and the Activity (NBT2 [11]) was “Active”. The “fold change (FC)” value (Rattus norvegicus [12]) was 1.17, the “fold change (FC)” value (Rattus norvegicus [13]) was 1.86 and the “fold change (FC)” value (Rattus norvegicus [14]) was 1.17. For the same compound, the “fold change (FC)” value (Rattus norvegicus [15]) was 1.53, the “fold change (FC)” value (Rattus norvegicus [16]) was 1.38 and the “fold change (FC)” value (Rattus norvegicus [17]) was 1.2. The “fold change (FC)” value (Rattus norvegicus [18]) was 1, the “fold change (FC)” value (Rattus norvegicus [1]) was 4.47 and the “fold change (FC)” value (Rattus norvegicus [2]) was 2.29. The “fold change (FC)” value (Rattus norvegicus [19]) was 1.93, the Activity [20] was “Active” and the Activity (NBT2 [21]) was “inactive”. For the same compound, the Activity (NBT2 [22]) was “inactive”, the Activity (NBT2 [23]) was “inactive” and the Activity (NBT2 [24]) was “inactive”. The Activity [25] was “Active”, the Activity [26] was “Active” and the Activity [27] was “Active”. For the same compound, the Activity [28] was “Active”.

With `CCOC(=O)c1cc(=S)ss1` the “fold change (FC)” value (Rattus norvegicus [1]) was 1.13 and the “fold change (FC)” value (Rattus norvegicus [2]) was 1.09.

With `O=c1ssc2c1CCC2` the “fold change (FC)” value (Rattus norvegicus [1]) was 1.24 and the “fold change (FC)” value (Rattus norvegicus [2]) was 1.11.

For `S=c1ccss1` [DITHIOLETHIONE], the “fold change (FC)” value (Rattus norvegicus [12]) was 1.3, the “fold change (FC)” value (Rattus norvegicus [13]) was 1.82 and the “fold change (FC)” value (Rattus norvegicus [14]) was 1.37. The “fold change (FC)” value (Rattus norvegicus [15]) was 5.6, the “fold change (FC)” value (Rattus norvegicus [16]) was 2.31 and the “fold change (FC)” value (Rattus norvegicus [17]) was 1.76. The “fold change (FC)” value (Rattus norvegicus [18]) was 1.81, the “fold change (FC)” value (Rattus norvegicus [1]) was 2.78 and the “fold change (FC)” value (Rattus norvegicus [2]) was 1.7. For the same compound, the “fold change (FC)” value (Rattus norvegicus [19]) was 5.31.

In the case of `S=c1ssc2c1CCC2`, the “fold change (FC)” value (Rattus norvegicus [12]) is reported as 1.26, the “fold change (FC)” value (Rattus norvegicus [13]) is reported as 1.87 and the “fold change (FC)” value (Rattus norvegicus [14]) is reported as 1.26. The “fold change (FC)” value (Rattus norvegicus [15]) was 2.82, the “fold change (FC)” value (Rattus norvegicus [16]) was 1.44 and the “fold change (FC)” value (Rattus norvegicus [17]) was 1.36. The “fold change (FC)” value (Rattus norvegicus [18]) was 1.28, the “fold change (FC)” value (Rattus norvegicus [1]) was 3.14 and the “fold change (FC)” value (Rattus norvegicus [2]) was 1.68. The “fold change (FC)” value (Rattus norvegicus [19]) was 3.55.

With `O=C(O)c1cssc1=S` the pKa [29] was 2.8, the “fold change (FC)” value (Rattus norvegicus [1]) was 3.69 and the “fold change (FC)” value (Rattus norvegicus [2]) was 2.11.

For `S=c1ssc(S)c1-c1ccccc1`, the “fold change (FC)” value (Rattus norvegicus [1]) was 1.11 and the “fold change (FC)” value (Rattus norvegicus [2]) was 1.03.

For `S=c1ssc2c1CCCCC2`, the “fold change (FC)” value (Rattus norvegicus [1]) was 1.2 and the “fold change (FC)” value (Rattus norvegicus [2]) was 1.14.

In the case of `COC(=O)c1c(C)ssc1=S`, the “fold change (FC)” value (Rattus norvegicus [1]) is reported as 1.24 and the “fold change (FC)” value (Rattus norvegicus [2]) is reported as 1.24.

In the case of `Cc1cssc1=S`, the “fold change (FC)” value (Rattus norvegicus [1]) is reported as 1.83 and the “fold change (FC)” value (Rattus norvegicus [2]) is reported as 1.23.

With `Oc1ccc(-c2cc(=S)ss2)cc1` the “fold change (FC)” value (Rattus norvegicus [1]) was 1.02 and the “fold change (FC)” value (Rattus norvegicus [2]) was 0.95.

Source: ChEMBL document CHEMBL1177701, “Synthesis, biological evaluation, and structure-activity relationships of dithiolethiones as inducers of cytoprotective phase 2 enzymes” (J Med Chem, 2010)
